The record followed here is ChEMBL document CHEMBL4266041, “Hydroxybiphenylamide GroEL/ES Inhibitors Are Potent Antibacterials against Planktonic and Biofilm Forms of Staphylococcus aureus” (J Med Chem, 2018).

Active and inactive are the calls of the source. The rule behind the calls is not given here.

Data set [1] can be described thus: Cytotoxicity against human THLE3 cells assessed as reduction in cell viability after 48 hrs by Alamar Blue reporter assay. The note with it: for CC50: 48 h. A general note: Alamar Blue is a resazurin reagent that responds to reducing activity.
The target in another data set is HSP60/HSP10 (Homo sapiens, UniProt P10809). Nature of the data set: Inhibition of human N-terminal octa-His-tagged HSP60 expressed in Escherichia coli Rosetta(DE3) pLysS/human HSP10 expressed in Escherichia coli Rosetta(DE3) assessed as reduction in HSP60/HSP10-mediated denatured MDH refolding after 40 to 60 mins by spectrometric analysis. In outline: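 Human HSP60/10 refolding of denatured MDH, run the same way as the GroEL/ES-dMDH assay. A binary complex of chaperonin and denatured MDH is formed, and refolding is started with ATP and HSP10. MDH activity is the read-out. DMSO is the negative control. IC50 values from replicate curves are log-averaged after ROUT outlier screening.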

The test system of another data set is Enterobacter cloacae. The data set is described as follows: Antibacterial activity against Enterobacter cloacae subsp. cloacae ATCC 13047 after 24 hrs by bacterial proliferation assay. Format: functional, organism-based. Particulars: subsp. cloacae ATCC 13047, 24 h. In outline:
(§1)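 Bacterial growth inhibition in liquid culture. The highest concentration tested was 100 µM. The mean was back-calculated from the average log value. Values above the top concentration were set 0.1 log unit higher.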

In data set [2] the test system is Staphylococcus aureus. The data set is described as follows: Antibacterial activity against Staphylococcus aureus ATCC 25923 after 6 to 8 hrs by bacterial proliferation assay. Type of data set: functional, organism-based.
Data set [3] deals with Staphylococcus aureus. Nature of the data set: Antibacterial activity against methicillin-resistant Staphylococcus aureus ATCC BAA-44 after 6 to 8 hrs by bacterial proliferation assay. Type of data set: functional, organism-based. The note with it: Staphylococcus aureus, ATCC BAA-44.
The target of data set [4] is T1, E. coli GroEL/ES (Escherichia coli, UniProt P0A6F5). Nature of the data set: Inhibition of Escherichia coli GroEL expressed in Escherichia coli DH5alpha/Escherichia coli GroES expressed in Escherichia coli BL21 (DE3) assessed as reduction in GroEL/GroES-mediated denatured rhodanese refolding after 45 mins by spectrometric analysis. The method, boiled down:
(§2)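 Uses E. coli GroEL/ES with a denatured MDH or rhodanese reporter. GroEL first forms a binary complex with the denatured reporter. Refolding is started by adding ATP and GroES, then reporter enzyme activity is read. DMSO is the negative control. IC50 values from replicate curves are log-averaged after ROUT outlier screening.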

A further data set concerns Enterococcus faecium. The data set is described as follows: Antibacterial activity against Enterococcus faecium ATCC 19434 after 24 hrs by bacterial proliferation assay. Type of data set: functional, organism-based. Particulars: ATCC 19434, 24 h.
Data set [5] has as its target T1, E. coli GroEL/ES. Nature of the data set: Inhibition of Escherichia coli GroEL expressed in Escherichia coli DH5alpha/Escherichia coli GroES expressed in Escherichia coli BL21 (DE3) assessed as reduction in GroEL/GroES-mediated denatured MDH refolding after 20 to 40 mins by spectrometric analysis. In outline: as §2
The nature of data set [6]: (§3) Cytotoxicity against HEK293 cells assessed as reduction in cell viability after 48 hrs by Alamar Blue reporter assay. Particulars: human, HEK293 cells.
The subject of a further data set is Acinetobacter baumannii. Nature of the data set: Antibacterial activity against Acinetobacter baumannii ATCC 19606 after 24 hrs by bacterial proliferation assay. Format: functional, organism-based. Particulars: ATCC 19606 = CIP 70.34 = JCM 6841, 24 h. The method, boiled down:
as §1

The next data set deals with Pseudomonas aeruginosa. The data set is described as follows: Antibacterial activity against Pseudomonas aeruginosa ATCC 10145 after 24 hrs by bacterial proliferation assay. Type of data set: functional, organism-based. The note with it: ATCC 10145, 24 h. In outline:
as §1

Data set [7] deals with T2, Thiosulfate sulfurtransferase (Homo sapiens, UniProt Q16762).
T2 sequence (Q16762 whole entry): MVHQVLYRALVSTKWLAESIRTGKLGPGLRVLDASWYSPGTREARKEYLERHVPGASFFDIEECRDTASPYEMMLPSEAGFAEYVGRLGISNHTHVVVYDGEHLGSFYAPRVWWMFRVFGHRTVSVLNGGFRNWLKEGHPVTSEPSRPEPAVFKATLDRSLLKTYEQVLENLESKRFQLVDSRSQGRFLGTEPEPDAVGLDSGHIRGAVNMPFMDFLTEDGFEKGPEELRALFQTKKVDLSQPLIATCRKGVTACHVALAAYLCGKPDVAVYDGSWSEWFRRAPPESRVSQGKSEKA
The data set is described as follows: Inhibition of refolded rhodanese (unknown origin) preincubated with Escherichia coli GroEL/GroES for 60 mins in absence of compound followed by compound addition by spectrometric analysis.

The next data set concerns Klebsiella pneumoniae. Nature of the data set: Antibacterial activity against Klebsiella pneumoniae ATCC 13883 after 6 to 8 hrs by bacterial proliferation assay. Format: functional, organism-based. In outline: as §1
A short description of data set [8]: Inhibition of refolded MDH (unknown origin) preincubated with Escherichia coli GroEL/GroES for 45 mins in absence of compound followed by compound addition and measured for 20 to 35 mins by spectrometric analysis.
Data set [9] relates to Staphylococcus aureus. Nature of the data set: Bactericidal activity against Staphylococcus aureus Rosenbach ATCC 25923 in biofilms preincubated for 24 hrs followed by compound wash out and measured after 24 hrs. Format: functional, organism-based. The method, boiled down:
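ATCC 25923 preculture (TSB + 0.5% glucose, OD600 0.01) grown stagnant 24 h at 37°C to form biofilm, without compound. Wells washed 3× with PBS, then fresh TSB added with compound (100 µM–46 nM, 3-fold, DMSO) for 24 h at 37°C. Washed again, then recovered in fresh TSB 24 h at 37°C.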

Data set [10] relates to Staphylococcus aureus. Nature of the data set: Antibiofilm activity against Staphylococcus aureus Rosenbach ATCC 25923 after 24 hrs by crystal-violet based UV-Vis spectroscopy. Format: functional, organism-based. Particulars: Rosenbach ATCC 25923, 24 h. In outline: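 ATCC 25923 colony grown overnight in TSB at 37°C with shaking, precultured 1 h in TSB + 0.5% glucose, then diluted to OD600 0.01. Incubated stagnant at 37°C for 24 h with compound (100 µM–46 nM, 3-fold, DMSO), alongside bacteria-free baseline plates. Wells washed, crystal violet stained 15 min, developed in MeOH:AcOH:H2O, A595.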

Data set [11] has as its system Staphylococcus aureus. The data set is described as follows: Ratio of EC50 for bactericidal activity against Staphylococcus aureus Rosenbach ATCC 25923 in biofilms to EC50 for planktonic growth of Staphylococcus aureus Rosenbach ATCC 25923. Type of data set: functional.
In data set [12] the test system is Staphylococcus aureus. The data set is described as follows: Bactericidal activity against planktonic growth of Staphylococcus aureus Rosenbach ATCC 25923 preincubated for 24 hrs followed by compound wash out and measured after 24 hrs. Type of data set: functional, organism-based.
Data set [13] relates to Staphylococcus aureus. Nature of the data set: Antibacterial activity against methicillin-resistant Staphylococcus aureus ATCC BAA-44 precultured for 24 hrs passage with compound followed by subculture in presence of compound for 12 days serial passage. Type of data set: functional, organism-based. The method, boiled down:
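Cells from the first well with OD600 >0.2 were sub-cultured 24 h in a fresh compound dilution series. Serial passage ran for 12 days, with EC50 determined after each passage. Averages are from triplicate analyses.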

A further data set relates to HEK293. Described as §3. The note with it: human, hek293, 48 h.
Data set [14] in a line: Therapeutic index, ratio of CC50 for human THLE3 cells to EC50 for methicillin-resistant Staphylococcus aureus ATCC BAA-44. The note with it: read-out: Ratio CC50/EC50. Type of data set: toxicity. In outline: (§4)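 Ratio of human-cell CC50 to MRSA (ATCC BAA-44) EC50. […] EC50 comes from inhibition of MRSA proliferation in liquid culture. Replicate values were log-transformed, screened for outliers (ROUT, Q 10%), then averaged and back-calculated. Values above 100 µM were entered as 126 µM.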

Data set [15] in a line: Therapeutic index, ratio of CC50 for HEK293 cells to EC50 for methicillin-resistant Staphylococcus aureus ATCC BAA-44. Type of data set: toxicity. Particulars: human, read-out: Ratio CC50/EC50. In outline:
as §4

T1 sequence (P0A6F5 whole entry, looked up): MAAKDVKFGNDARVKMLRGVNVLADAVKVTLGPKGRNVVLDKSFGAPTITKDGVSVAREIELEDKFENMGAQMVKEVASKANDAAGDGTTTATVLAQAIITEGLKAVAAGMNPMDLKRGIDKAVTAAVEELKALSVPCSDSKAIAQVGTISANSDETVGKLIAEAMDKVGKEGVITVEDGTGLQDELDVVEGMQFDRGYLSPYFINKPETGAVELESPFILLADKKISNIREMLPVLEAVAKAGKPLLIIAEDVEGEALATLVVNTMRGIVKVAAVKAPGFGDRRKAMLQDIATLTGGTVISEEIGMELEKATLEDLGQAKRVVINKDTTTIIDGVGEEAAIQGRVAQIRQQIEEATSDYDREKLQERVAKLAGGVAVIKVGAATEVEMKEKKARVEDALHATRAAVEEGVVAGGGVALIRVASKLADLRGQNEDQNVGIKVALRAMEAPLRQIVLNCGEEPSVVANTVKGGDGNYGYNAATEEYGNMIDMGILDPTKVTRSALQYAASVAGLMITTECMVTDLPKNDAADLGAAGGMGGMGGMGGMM
Sequence of HSP60/HSP10 (P10809 whole entry): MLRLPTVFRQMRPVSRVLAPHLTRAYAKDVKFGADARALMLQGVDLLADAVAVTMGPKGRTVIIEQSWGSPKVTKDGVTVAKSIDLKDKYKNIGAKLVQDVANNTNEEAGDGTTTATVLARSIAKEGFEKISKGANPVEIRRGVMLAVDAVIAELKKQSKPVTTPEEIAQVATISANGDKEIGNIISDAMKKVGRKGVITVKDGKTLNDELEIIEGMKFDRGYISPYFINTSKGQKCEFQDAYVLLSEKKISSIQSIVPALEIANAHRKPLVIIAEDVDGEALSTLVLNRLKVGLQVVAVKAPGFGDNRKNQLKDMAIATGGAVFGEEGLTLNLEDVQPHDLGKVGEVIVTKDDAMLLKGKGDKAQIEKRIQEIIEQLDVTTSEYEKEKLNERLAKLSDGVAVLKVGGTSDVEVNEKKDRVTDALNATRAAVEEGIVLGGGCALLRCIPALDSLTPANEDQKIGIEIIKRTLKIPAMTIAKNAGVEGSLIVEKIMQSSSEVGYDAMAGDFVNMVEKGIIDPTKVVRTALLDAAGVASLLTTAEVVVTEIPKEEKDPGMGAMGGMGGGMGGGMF
Sequence of HSP60/HSP10 (P61604 whole entry, further chain): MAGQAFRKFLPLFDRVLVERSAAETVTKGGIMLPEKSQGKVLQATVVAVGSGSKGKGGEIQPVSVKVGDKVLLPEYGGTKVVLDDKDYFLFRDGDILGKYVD

By CC50 is commonly meant the concentration that lowers cell viability or growth by half. Usually IC50 stands for the point on the concentration scale where inhibition reaches its midpoint. In general, EC50 refers to the concentration at which the effect is half-maximal. A high value points to weaker potency. With `CCCCCCCCCC(=O)N[C@@H](Cc1c[nH]c2ccccc12)C(=O)NC(CC(N)=O)C(=O)N[C@@H](CC(=O)O)C(=O)N[C@@H]1C(=O)NCC(=O)N[C@@H](CCCN)C(=O)N[C@@H](CC(=O)O)C(=O)N[C@H](C)C(=O)N[C@@H](CC(=O)O)C(=O)NCC(=O)N[C@H](CO)C(=O)N[C@@H]([C@H](C)CC(=O)O)C(=O)N[C@@H](CC(=O)c2ccccc2N)C(=O)O[C@@H]1C` (single isomer, unassigned) [DAPTOMYCIN], the CC50 at 48 h in data set [1] (THLE3 cells) and in data set [6] was > 100 µM each time. The IC50 on HSP60/HSP10 was > 100 µM; on E. coli GroEL/ES [4], > 100 µM; at E. coli GroEL/ES [5], > 100 µM; in [7], > 100 µM; in data set [8] it was > 63 µM. Moreover, the EC50 in the data set with Enterobacter cloacae is > 100 µM; with Staphylococcus aureus [2], 0.68 µM; in the data set on Staphylococcus aureus [3], 1 µM; with Enterococcus faecium, 9.2 µM; in the data set on Acinetobacter baumannii, > 100 µM; with Pseudomonas aeruginosa it was > 100 µM. The EC50 in the data set with Klebsiella pneumoniae was > 100 µM.

For `O=C(Nc1cccc(Cl)c1)c1cc(Br)ccc1O`, the EC50 in the data set with Staphylococcus aureus [9] was 6.9 µM; in the data set on Enterobacter cloacae, > 100 µM; in the data set with Staphylococcus aureus [10], 0.44 µM; in the data set with Staphylococcus aureus [2], 0.46 µM; in the data set with Staphylococcus aureus [12], 0.46 µM; in the data set with Staphylococcus aureus [3] it was 0.53 µM. The EC50 with Enterococcus faecium, with Acinetobacter baumannii, in the data set on Pseudomonas aeruginosa and in the data set on Klebsiella pneumoniae was > 100 µM each time. The CC50 in data set [1] worked out at 4.1 µM; with HEK293, 15 µM. The IC50 is > 100 µM on HSP60/HSP10; > 100 µM on E. coli GroEL/ES [4]; > 100 µM on E. coli GroEL/ES [5]; > 100 µM in data set [7]; > 63 µM in data set [8]. For the same compound, the “Ratio EC50” value in the data set on Staphylococcus aureus [11] was 5 - 15. Also, the result in the data set on Staphylococcus aureus [13] was Active.

As to `O=C(Nc1ccc(Sc2nc3ccccc3s2)cc1)c1cc(Br)cc(Br)c1O`, the EC50 in the data set with Staphylococcus aureus [9] was 2.3 µM; in the data set with Enterobacter cloacae it was > 100 µM; in the data set on Staphylococcus aureus [10], 0.54 µM; in the data set on Staphylococcus aureus [2], 0.44 µM; with Staphylococcus aureus [12], 0.44 µM; with Staphylococcus aureus [3], 0.52 µM. Also, the EC50 in the data set with Enterococcus faecium was 0.88 µM; in the data set with Acinetobacter baumannii it was > 100 µM; in the data set with Pseudomonas aeruginosa, > 100 µM; in the data set with Klebsiella pneumoniae, > 100 µM. The CC50 in data set [1] came to 20 µM; in the data set on HEK293 it was 66 µM. The selectivity ratio in data set [14] and in data set [15] was > 50 in each case. For the same compound, the “Ratio EC50” value in the data set on Staphylococcus aureus [11] is given as 5 - 15. Moreover, the IC50 at E. coli GroEL/ES [4] is 1.3 µM; at E. coli GroEL/ES [5], 2.7 µM; in data set [7] it was > 100 µM; in [8], 8.4 µM.

In the case of `O=C(Nc1ccc(Sc2nc3ccccc3s2)c(Cl)c1)c1cc(Br)cc(Br)c1O`, the EC50 was 2.4 µM with Staphylococcus aureus [9]; > 100 µM with Enterobacter cloacae; 0.72 µM in the data set on Staphylococcus aureus [10]; 0.36 µM in the data set with Staphylococcus aureus [2]; 0.36 µM with Staphylococcus aureus [12]; 0.55 µM in the data set on Staphylococcus aureus [3]. Also, the half-maximal effective concentration (EC50) in the data set with Enterococcus faecium is 0.52 µM; with Acinetobacter baumannii it was 66 µM; in the data set with Pseudomonas aeruginosa it was > 100 µM; with Klebsiella pneumoniae, > 100 µM. Moreover, the half-maximal cytotoxic concentration (CC50) in [1] came to 14 µM; in the data set on HEK293, 76 µM. In addition, the selectivity ratio in [14] and in data set [15] was > 50 throughout. For the same compound, the “Ratio EC50” value in the data set with Staphylococcus aureus [11] is 5 - 15. Also, the IC50 on E. coli GroEL/ES [4] is 1.5 µM; in [7], > 100 µM; in data set [8], 6.8 µM. Moreover, the result in the data set on Staphylococcus aureus [13] was Active.
